Assay outcomes as filed in PubChem BioAssay.
Shown are actives, neighbours in structure and some others; about 2.3% of the full set was active somewhere.
TRPC6 activator = mouse TRPC6 channel activators, primary screen, cell-based, HEK293, membrane potential dye; Short transient receptor potential channel 6 (Mus musculus), Q61143; B-score at 10 µM; HEK293-TRPC6 membrane potential dye fluorescence; active compounds read high; 310,000 tested, 0.13% active;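 active = B-score of the integrated fluorescence ratio above library mean plus 3 SD, and starting fluorescence ratio within library mean plus 5 SD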;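 note: higher score means more depolarization so channel activation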
TRPC4 inh = inhibitors of mouse TRPC4 channel, primary screen, Fluo4 calcium, HEK293 TRPC4beta/mu-opioid cells. DAMGO-evoked Fluo4 calcium flux; active compounds read low. AID 2247, 2010. B-score at 10 µM. Short transient receptor potential channel 4 (Mus musculus), Q9QUQ5. 300,000 tested, 0.39% active;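 active = B-score over 3 SD under the library average, no early fluorescence shift, positive overall ratio signal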
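System: stable TRPC4beta/mu-opioid receptor HEK293 cells; Dosing: single-point compound dosing; Measured by: Fluo4 Ca2+ flux fluorescence; Read-out basis: per-well B score of integrated baseline-normalized Fluo4 ratio.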
TRPC4 potent = positive allosteric modulators of TRPC4, primary screen, cell-based, mouse TRPC4beta, HEK293 mu-opioid, Fluo-4 calcium; DAMGO EC20, Fluo-4 Ca2+ flux; active compounds read high; B-score at 10 µM; 310,000 tested, 0.42% active; AID 2227, 2009;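 active = B-score of calcium response area above 5 SD of library B-scores, with initial fluorescence ratio within 5 SD of library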;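 note: B-score of integrated fluorescence ratio over time as area under calcium response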
TRPC6 inh = mouse TRPC6 channel inhibitors, primary screen, cell-based, HEK293, membrane potential dye; Short transient receptor potential channel 6 (Mus musculus), Q61143; ACh-evoked depolarization; active compounds read low; B-score at 10 µM; 310,000 tested, 1.1% active;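 active = B-score under library mean minus 3 SD, initial fluorescence not abnormally high, positive integrated signal ratio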;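 note: B-score derived from integrated fluorescence ratio over the kinetic read; more negative B-score means stronger inhibition of depolarization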
TRPC4 act = activators of mouse TRPC4 channel, primary screen, Fluo4 calcium, HEK293 TRPC4beta/mu-opioid cells; 310,000 tested, 0.49% active; Fluo4 calcium fluorescence; active compounds read high; AID 2237, 2010; B-score at 10 µM; Short transient receptor potential channel 4 (Mus musculus), Q9QUQ5;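 active = B-score above 5 SD of library B-scores, and initial fluorescence ratio not above library mean plus 5 SD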;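 note: positive B-score marks a calcium rise read as TRPC4 activation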
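Technique: kinetic Fluo4 calcium fluorescence; Test system: TRPC4beta and mu-opioid receptor HEK293 stable cells; Measure: B-scored integrated calcium fluorescence ratio; Benchmarks: low control buffer alone, high control maximal DAMGO; Schedule: 45 min room-temperature Fluo4 loading, 110 s read.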
TRPC4 sel inh 2 = mouse TRPC4 off-target activity of TRPC6 inhibitors, second screen | shares compounds with TRPC6 inh | HEK293 TRPC4/MOR, membrane potential dye fluorescence; channel activated by saturating DAMGO dose | inhibition, % at 10 µM | 920 tested, 42% active;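 active = compounds whose fluorescence signal differed from control wells by over 3 SD, either direction, in both duplicate plates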
TRPC4 spec = mouse TRPC4 modulation by TRPC6 hits, confirmation, selectivity assay for TRPC6 inhibitor project, cell-based, HEK293 TRPC4/mu-opioid, membrane potential dye | 920 tested, 61% active | AID 2777, 2010 | activity change, negative = inhibition, % at 10 µM | membrane potential fluorescence | shares compounds with TRPC6 inh;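 active = rise or fall in signal beyond 3 SD of buffer-only wells in both replicate plates, either sign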;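 note: integrated kinetic ratio of fluorescence range over baseline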
HEK293 MPD ctr 2-1 = nonspecific membrane potential effects, parental HEK293, confirmation, counter-screen for TRPC6 inhibitor project, cell-based, second counter screen; shares compounds with TRPC6 inh; parental HEK293 membrane potential dye fluorescence; maximal acetylcholine challenge after compound addition; signal change vs control, % at 10 µM; 920 tested, 31% active;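 active = membrane potential signal moving either way by over 3 SD of the maximum-effect control, in both duplicate plates, meaning non-specific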
HEK293 MPD ctr-1 = membrane potential modulation in parental HEK293, confirmation, counter-screen for TRPC6 inhibitor project, cell-based; 920 tested, 60% active; parental HEK293 membrane potential dye fluorescence; membrane potential signal change, % at 10 µM; shares compounds with TRPC6 inh;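 active = membrane potential signal shifting up or down by more than 3 SD of buffer-only wells, on both duplicate plates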
HEK293 MPD ctr-2 = parental HEK293 membrane potential modulation, confirmation, counter-screen for TRPC6 modulator project, cell-based; 2,400 tested, 51% active; membrane potential dye fluorescence; shares compounds with TRPC6 inh; AID 488924, 2010; membrane potential signal change, % at 10 µM;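 active = membrane potential signal moves up or down beyond 5 SD from buffer-only wells, on both duplicate plates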
HEK293 MPD ctr 2-2 = second counter-screen for TRPC6 modulators: effect in parental HEK293 cells. shares compounds with TRPC6 inh. 2,400 tested, 14% active. AID 488926. inhibition, % at 10 µM. membrane potential dye fluorescence; after compound, maximal acetylcholine stimulation;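 active = membrane potential signal drops by more than 5 SD from the mean control signal, in both duplicate plates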;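 note: plate controls were acetylcholine ECmax control wells for no effect and buffer only wells for full effect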
TRPC4/MOR mod = TRPC4 modulation by TRPC6 hit compounds, confirmation, selectivity assay for TRPC6 modulator project, cell-based, HEK293 TRPC4/mu-opioid, membrane potential dye, mouse | shares compounds with TRPC6 inh | membrane potential fluorescence | percent change from control (negative = decrease, positive = increase), % at 10 µM | 2,400 tested, 69% active;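 active = membrane potential signal moved up or down beyond 5 SD of buffer control wells, in both duplicate plates, actives on both sides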;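 note: plate controls were assay buffer wells for no effect and DAMGO maximal-effect wells for full effect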
TRPC4 ctr inh 2 = second selectivity test of TRPC6 modulators against mouse TRPC4; shares compounds with TRPC6 inh; HEK293 TRPC4/mu-opioid, membrane potential dye fluorescence; stimulated with maximal-effect DAMGO; inhibition, % at 10 µM; 2,400 tested, 55% active;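 active = drop in membrane potential signal beyond 5 SD of the control wells in both duplicate plates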;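 note: TRPC4 counter screen for TRPC6 hits run under conditions tuned for TRPC6 not TRPC4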
TRPC6 inh conf = mouse TRPC6 channel inhibitors, confirmation, HEK293 cells, membrane potential dye, duplicate | 3,300 tested, 43% active | AID 488960, 2010 | shares compounds with TRPC6 inh | inhibition, % at 10 µM | ACh-evoked depolarization;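 active = fluorescence ratio falls more than 5 SD below the full-stimulation control mean, in both duplicate runs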;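 note: integrated fluorescence ratio of peak minus minimum over baseline after agonist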
TRPC6 act confirm = mouse TRPC6 channel activators, confirmation, HEK293 cells, membrane potential dye, duplicate. shares compounds with TRPC6 inh. HEK293-TRPC6 membrane potential dye fluorescence, FDSS. activation, % at 10 µM. 2,800 tested, 11% active;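 active = ratio signal rise beyond 5 SD above unstimulated control wells' mean, seen in both duplicate runs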;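 note: plate controls were buffer EC0 wells for no effect and acetylcholine ECmax response for full effect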
The depositor's hits bear a star; i = inactive; · = no result given; + = active, no number.

SMILES | TRPC6 activator | TRPC4 inh | TRPC4 potent | TRPC6 inh | TRPC4 act | HEK293 MPD ctr-2 | HEK293 MPD ctr 2-2 | TRPC4/MOR mod | TRPC4 ctr inh 2 | TRPC6 inh conf | TRPC6 act confirm | others
CN1CCN(C(CNC(=O)C(=O)Nc2ccc3c(c2)OCO3)c2ccc(F)cc2)CC1 (configuration not stated) | i | i | i | -6* | i | 100%* | i | 12%* | i | 39%* | i
Cc1[nH]c2ccccc2c1C(=O)CN1CCN(c2ccc(Cl)cc2)CC1 | i | i | i | i | i | · | · | · | · | · | ·
CCOc1ccc(-c2nnc(-c3ccncc3)o2)cc1OCC | i | i | i | -5.5* | i | -173%* | i | -36%* | 32%* | i | i
COc1ccc(CCNC(=O)Nc2cccs2)c(OC)c1 | i | i | i | i | i | · | · | · | · | · | ·
COc1ccc(NC(=O)CN(C)C(=O)c2cc(C)on2)cc1 | i | i | i | -5.7* | i | i | i | i | i | i | i
Cc1ccc(C(=O)N2CCN(C)CC2)cc1S(=O)(=O)N1CCCCCC1 | i | i | i | i | i | · | · | · | · | · | ·
CCOC(=O)c1c(N=CN(C)C)c2cc([N+](=O)[O-])cnc2n1C | i | i | i | -5.7* | i | -146%* | i | -23%* | 44%* | 54%* | i
CN1CCN(C2=Nc3cc(Cl)ccc3Nc3ccccc32)CC1 | i | i | i | -6.9* | i | · | · | · | · | i | i | TRPC4 sel inh 2=i;TRPC4 spec=i;HEK293 MPD ctr 2-1=-2.0%*;HEK293 MPD ctr-1=i
Cc1cccc(N2CCN(C(=O)C3COc4ccccc4O3)CC2)c1C (configuration not stated) | i | i | i | -5.1* | i | i | i | i | i | 42%* | ·
COC(=O)/C=C1/SC(=NC(=O)c2ccccc2)NC1=O | i | i | i | i | i | · | · | · | · | · | ·
CCCOc1ccc(-c2c(C(=O)N/N=C(\C)COc3ccccc3)nnn2-c2nonc2N)cc1 | i | i | i | i | i | · | · | · | · | · | ·
COc1ccc(N2CCc3c(C)nc4c(OC)cccc4c32)cc1 | i | i | i | -8* | i | · | · | · | · | 58%* | i | TRPC4 sel inh 2=52%*;TRPC4 spec=-24%*;HEK293 MPD ctr 2-1=i;HEK293 MPD ctr-1=-320%*
COc1ccc(NC(=O)CSc2nnnn2C2CC3C=CC2C3)cc1 (configuration not stated) | i | i | i | i | i | · | · | · | · | · | ·
CCN(CC)CCN(Cc1cc2cc3c(cc2[nH]c1=O)OCO3)C(=S)NCc1ccco1 | i | i | i | -5.5* | i | i | i | i | 58%* | i | ·
CCSc1nc(-c2ccccc2)c(C#N)c(=O)[nH]1 | i | i | i | i | i | · | · | · | · | · | ·
CCOC(=O)C1=NN(C(=O)c2ccc(C)cc2)C(O)(c2ccc(Cl)cc2)C1 (configuration not stated) | 18* | i | i | -8* | 90* | 281%* | i | 70%* | i | i | 180%*
Cc1c(NC(=O)C(C)OC(=O)CCc2c[nH]c3ccccc23)c(=O)n(-c2ccccc2)n1C (configuration not stated) | i | i | i | i | i | · | · | · | · | · | ·
COCCOC(=O)C(C#N)c1nc2ccccc2nc1N1CCN(Cc2ccccc2)CC1 (configuration not stated) | i | i | i | -6.2* | i | i | i | i | 36%* | i | i
Cc1cccc(NC(=O)CCS(=O)(=O)c2cc3c(cc2Cl)NC(=O)CO3)c1 | i | i | i | i | i | · | · | · | · | · | ·
CCOC(=O)c1c(CSc2ccccc2)n(C)c2cc(Br)c(O)c(CN(C)C)c12 | i | i | i | -5.9* | i | i | i | i | 56%* | 44%* | i
CC(C)(C)C(=O)/C=c1\s/c(=C\c2ccc(-c3ccc([N+](=O)[O-])cc3)o2)c(=O)n1CC(=O)NC(N)=O | 57* | i | 21* | i | 62* | + | i | 348%* | i | i | 418%*
CN1CCN(CC(=O)Nc2cc(N(C)C)nc3ccccc23)CC1 | i | i | i | -6.8* | i | -154%* | i | -26%* | 44%* | i | i
Clc1ccc2c(NCc3ccccc3)ccnc2c1 | i | i | i | -5.5* | i | -98%* | i | -23%* | 78%* | 38%* | i
Cc1nn(Cc2noc(C(=O)NCc3ccccn3)n2)c(C)c1Br | i | i | i | i | i | · | · | · | · | · | ·
